{"source": "ChEMBL document CHEMBL5335790", "about": "“Design, synthesis and biological evaluation of novel 2,4-thiazolidinedione derivatives able to target the human BAG3 protein” (Eur J Med Chem, 2023)", "key": {"HD-MB03 [1]": {"system": "HD-MB03", "test": "Cytotoxicity against human HD-MB03 cells assessed as inhibition of cell growth at 10 uM incubated for 72 hrs by resazurin dye based analysis relative to control", "type": "functional", "outline": "(§1)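 Resazurin viability in HD-MB03 cells, 2000/well, single-agent arm of the 6x6 matrix. Inhibitor was added 24 h after seeding, in a 6-point 2-fold series, duplicates, two independent experiments. After 72 h exposure, resazurin was added at 44 µM final for 3 h at 37 °C and fluorescence read at 590 nm. Viability normalized to 1 µM bortezomib and 0.5% DMSO controls.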"}, "HD-MB03 [2]": {"system": "HD-MB03", "test": "Sensitization of chemotherapy induced cytotoxicity against human HD-MB03 cells assessed as inhibition of cell growth at 20 uM incubated for 72 hrs in presence of 1 unit of vincristine, etoposide, cisplatin, cyclophosphamide by resazurin dye based analysis (reference value: 91.53 +/- 1.15%)", "type": "functional"}, "HD-MB03 [3]": {"system": "HD-MB03", "test": "Sensitization of chemotherapy induced cytotoxicity against human HD-MB03 cells assessed as inhibition of cell growth at 10 uM incubated for 72 hrs in presence of 2 unit of vincristine, etoposide, cisplatin, cyclophosphamide by resazurin dye based analysis (reference value: 97.7 +/- 1.3%)", "type": "functional"}, "HD-MB03 [4]": {"system": "HD-MB03", "test": "Induction of autophagy in human HD-MB03 cells assessed as autophagic vacuole formation at 20 uM incubated for 24 hrs by bright field imaging analysis", "type": "functional, cell-based"}, "[5]": {"biological_target": "T1, BAG family molecular chaperone regulator 3 (Homo sapiens, UniProt O95817)", "T1 sequence (O95817 whole entry)": "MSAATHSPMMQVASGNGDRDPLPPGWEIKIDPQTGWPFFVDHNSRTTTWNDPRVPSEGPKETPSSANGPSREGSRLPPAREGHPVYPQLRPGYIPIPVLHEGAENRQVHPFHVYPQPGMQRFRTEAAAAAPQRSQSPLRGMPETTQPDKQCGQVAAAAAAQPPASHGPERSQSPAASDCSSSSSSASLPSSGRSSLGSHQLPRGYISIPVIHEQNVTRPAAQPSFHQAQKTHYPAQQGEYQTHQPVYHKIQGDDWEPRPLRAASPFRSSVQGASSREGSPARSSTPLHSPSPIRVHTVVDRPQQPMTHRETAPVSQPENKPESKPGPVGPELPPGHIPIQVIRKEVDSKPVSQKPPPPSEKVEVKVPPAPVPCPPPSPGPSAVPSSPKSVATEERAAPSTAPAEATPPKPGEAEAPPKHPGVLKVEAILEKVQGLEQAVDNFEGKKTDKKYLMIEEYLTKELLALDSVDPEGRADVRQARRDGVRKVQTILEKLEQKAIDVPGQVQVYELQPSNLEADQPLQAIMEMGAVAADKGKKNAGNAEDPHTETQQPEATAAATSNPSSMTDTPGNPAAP", "test": "Binding affinity to C-terminal His tagged human BAG3 transfected in HEK293T cells assessed as intermolecular nuclear overhauser effect mediated protein magnetization at 125 uM by waterLOGSY experiment", "type": "cell-based", "outline": "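Ligand-observed NMR in 50 mM sodium phosphate pH 7.8, 150 mM NaCl, 0.04% NaN3, 1.3% DMSO-d6, 5% D2O. Compound at 125 µM with 5 µM BAG3-His (HEK-293T expressed, purified by IMAC and SEC), each also run without protein. WaterLOGSY used 240 scans, 1.5 s mixing and water inversion at 4.7 ppm. STD used 256 scans with protein saturation at 0.4 ppm.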"}, "HD-MB03 [6]": {"system": "HD-MB03", "test": "Sensitization of chemotherapy induced cytotoxicity against human HD-MB03 cells assessed as inhibition of cell growth at 5 uM incubated for 72 hrs in presence of 2 unit of vincristine, etoposide, cisplatin, cyclophosphamide by resazurin dye based analysis (reference value: 97.7 +/- 1.3%)", "type": "functional"}, "HD-MB03 [7]": {"system": "HD-MB03", "test": "Induction of cell cycle arrest in human HD-MB03 cells assessed as accumulation of cells at S phase at 10 uM incubated for 48 hrs by RNase/PI staining based cytofluorimetric analysis (reference value: 40.9%)", "type": "functional"}, "[8]": {"test": "Cytotoxicity against PHA stimulated human PBMC cells assessed as cell growth inhibition incubated for 72 hrs by MTT assay", "type": "toxicity, cell-based"}, "HD-MB03 [9]": {"system": "HD-MB03", "test": "Cytotoxicity against human HD-MB03 cells assessed as inhibition of cell growth at 20 uM incubated for 72 hrs by resazurin dye based analysis relative to control", "type": "functional", "outline": "as §1"}, "HD-MB03 [10]": {"system": "HD-MB03", "test": "Sensitization of chemotherapy induced cytotoxicity against human HD-MB03 cells assessed as inhibition of cell growth at 10 uM incubated for 72 hrs in presence of 0.5 unit of vincristine, etoposide, cisplatin, cyclophosphamide by resazurin dye based analysis (reference value: 83.74+/- 0.54%)", "type": "functional"}, "HD-MB03 [11]": {"system": "HD-MB03", "test": "Induction of cell cycle arrest in human HD-MB03 cells assessed as accumulation of cells at S phase at 10 uM incubated for 72 hrs by RNase/PI staining based cytofluorimetric analysis (reference value: 40.9%)", "type": "functional"}, "HD-MB03 [12]": {"system": "HD-MB03", "test": "Sensitization of chemotherapy induced cytotoxicity against human HD-MB03 cells assessed as inhibition of cell growth at 20 uM incubated for 72 hrs in presence of 2 unit of vincristine, etoposide, cisplatin, cyclophosphamide by resazurin dye based analysis (reference value: 97.7 +/- 1.3%)", "type": "functional"}, "[13]": {"biological_target": "T1, BAG family molecular chaperone regulator 3", "test": "Binding affinity to CM4 sensorchip immobilized C-terminal His tagged human BAG3 transfected in HEK293T cells assessed as signal saturation at 50 uM by SPR analysis"}, "HD-MB03 [14]": {"system": "HD-MB03", "test": "Sensitization of chemotherapy induced cytotoxicity against human HD-MB03 cells assessed as inhibition of cell growth at 2.5 uM incubated for 72 hrs in presence of 0.5 unit of vincristine, etoposide, cisplatin, cyclophosphamide by resazurin dye based analysis (reference value: 83.74+/- 0.54%)", "type": "functional"}, "HD-MB03 [15]": {"system": "HD-MB03", "test": "Sensitization of chemotherapy induced cytotoxicity against human HD-MB03 cells assessed as inhibition of cell growth at 5 uM incubated for 72 hrs in presence of 0.5 unit of vincristine, etoposide, cisplatin, cyclophosphamide by resazurin dye based analysis (reference value: 83.74+/- 0.54%)", "type": "functional"}, "HD-MB03 [16]": {"system": "HD-MB03", "test": "Induction of apoptosis in human HD-MB03 cells assessed as membrane blebbing at 20 uM incubated for 24 hrs in presence of chloroquine by bright field imaging analysis", "type": "functional, cell-based"}, "HD-MB03 [17]": {"system": "HD-MB03", "test": "Induction of apoptosis in human HD-MB03 cells assessed as increase in total apoptotic cells at 20 uM incubated for 24 hrs in presence of chloroquine by Annexin V-FITC/PI staining based cytofluorimetric analysis", "type": "functional, cell-based", "outline": "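HD-MB03 cells exposed to 20 µM with or without chloroquine for 24 h, then stained with annexin V-FITC and PI for flow cytometry. Mean ± SEM of three independent experiments.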"}, "[18]": {"biological_target": "T1, BAG family molecular chaperone regulator 3", "test": "Binding affinity to CM4 sensorchip immobilized C-terminal His tagged human BAG3 transfected in HEK293T cells assessed as binding capacity at 50 uM by SPR analysis", "outline": "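SPR screen on BAG3-His amine-coupled to a CM4 chip at 60 µg/mL in pH 2.8 acetate. Compound at 50 µM in PBS with 5% DMSO and 0.05% P20 was injected for 90 s at 30 µL/min, then washed. Chip regenerated with 10 mM glycine pH 3. Bound RU read at equilibrium against a void flow cell; 3–10 repeats, mean ± SEM.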"}, "[19]": {"test": "Cytotoxicity against resting human PBMC cells assessed as cell growth inhibition incubated for 72 hrs by MTT assay", "type": "toxicity, cell-based"}, "[20]": {"biological_target": "T1, BAG family molecular chaperone regulator 3", "test": "Binding affinity to C-terminal His tagged human BAG3 transfected in HEK293T cells assessed as protein-ligand complex formation by measuring saturated protein magnetization via intermolecular spin-diffusion at 125 uM by STD NMR experiment"}, "HD-MB03 [21]": {"system": "HD-MB03", "test": "Induction of cell cycle arrest in human HD-MB03 cells assessed as accumulation of cells at G1 phase at 10 uM incubated for 72 hrs by RNase/PI staining based cytofluorimetric analysis (reference value: 54.7%)", "type": "functional"}, "HD-MB03 [22]": {"system": "HD-MB03", "test": "Sensitization of chemotherapy induced cytotoxicity against human HD-MB03 cells assessed as inhibition of cell growth at 1.25 uM incubated for 72 hrs in presence of 0.25 unit of vincristine, etoposide, cisplatin, cyclophosphamide by resazurin dye based analysis (reference value: 73.44 +/- 0.92%)", "type": "functional"}, "HD-MB03 [23]": {"system": "HD-MB03", "test": "Induction of cell cycle arrest in human HD-MB03 cells assessed as accumulation of cells at G2/M phase at 10 uM incubated for 48 hrs by RNase/PI staining based cytofluorimetric analysis (reference value: 4.4%)", "type": "functional"}, "HD-MB03 [24]": {"system": "HD-MB03", "test": "Cytotoxicity against human HD-MB03 cells assessed as inhibition of cell growth at 5 uM incubated for 72 hrs by resazurin dye based analysis relative to control", "type": "functional", "outline": "as §1"}}, "note": "Calls of active or inactive are those of the source. The rule behind the calls is not given here.", "data": [{"smiles": "CC(C(=O)N1CCOCC1)N1C(=O)S/C(=C\\c2cccc(O)c2O)C1=O", "note": "(racemic)", "values": [{"measurement": "inhibition at 10 µM", "setting": "HD-MB03 [1]", "value": 26.8, "unit": "%"}, {"measurement": "inhibition at 20 µM", "setting": "HD-MB03 [2]", "value": 89.1, "unit": "%"}, {"measurement": "inhibition at 10 µM", "setting": "HD-MB03 [3]", "value": 93.2, "unit": "%"}, {"measurement": "Activity", "setting": "HD-MB03 [4]", "value": "Active"}, {"measurement": "Activity", "setting": "[5]", "value": "Active"}, {"measurement": "inhibition at 5 µM", "setting": "HD-MB03 [6]", "value": 95.2, "unit": "%"}, {"measurement": "Activity", "setting": "HD-MB03 [7]", "value": 41.44, "unit": "%"}, {"measurement": "GI50 at 72 h", "setting": "[8]", "value": "> 100", "unit": "µM"}, {"measurement": "inhibition at 20 µM", "setting": "HD-MB03 [9]", "value": 52.9, "unit": "%"}, {"measurement": "inhibition at 10 µM", "setting": "HD-MB03 [10]", "value": 89.1, "unit": "%"}, {"measurement": "Activity", "setting": "HD-MB03 [11]", "value": 24.8, "unit": "%"}, {"measurement": "inhibition at 20 µM", "setting": "HD-MB03 [12]", "value": 90.5, "unit": "%"}, {"measurement": "Activity", "setting": "[13]", "value": "Active"}, {"measurement": "inhibition at 2.5 µM", "setting": "HD-MB03 [14]", "value": 83.3, "unit": "%"}, {"measurement": "inhibition at 5 µM", "setting": "HD-MB03 [15]", "value": 88.4, "unit": "%"}, {"measurement": "Activity", "setting": "HD-MB03 [16]", "value": "Active"}, {"measurement": "Activity", "setting": "HD-MB03 [17]", "value": "Active"}, {"measurement": "Activity", "setting": "[18]", "value": "> 5", "unit": "RU"}, {"measurement": "GI50 at 72 h", "setting": "[19]", "value": "> 100", "unit": "µM"}, {"measurement": "Activity", "setting": "[20]", "value": "Active"}, {"measurement": "Activity", "setting": "HD-MB03 [21]", "value": 74, "unit": "%"}, {"measurement": "inhibition at 1.25 µM", "setting": "HD-MB03 [22]", "value": 70.3, "unit": "%"}, {"measurement": "Activity", "setting": "HD-MB03 [23]", "value": 6.11, "unit": "%"}, {"measurement": "inhibition at 5 µM", "setting": "HD-MB03 [24]", "value": 3, "unit": "%"}]}]}
